≈ marks a conversion by molar mass, not a printed value.
Key:
Escherichia coli [1] = experiment: Antibacterial activity against Escherichia coli ATCC 25922 measured after 24 hrs; type: functional; conditions: ATCC 25922, 24 h
Method in brief: (§1)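 Broth microdilution adapted from NCCLS. Mid-log bacteria were diluted in MHB to a final (0.5–1) × 10^5 CFU mL−1. Peptides were serially diluted in 0.2% BSA and mixed with an equal volume of cells. After 24 h at 37 °C, MIC was read at A492 as the lowest concentration inhibiting 95% of growth. At least three independent experiments, each with three technical replicates.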

[2] = Antibacterial activity against Salmonella pullorum ATCC 7913 measured after 24 hrs; type: functional, Salmonella enterica subsp. enterica serovar Pullorum; conditions: Salmonella enterica, ATCC 7913, 24 h; method in brief: as §1
Pseudomonas aeruginosa [3] = experiment: Antibacterial activity against Pseudomonas aeruginosa ATCC 27853 measured after 24 hrs; type: functional; conditions: ATCC 27853, 24 h; method in brief: as §1
Escherichia coli [4] = experiment: Antibacterial activity against Escherichia coli K88 measured after 24 hrs; type: functional; conditions: K88, 24 h; method in brief: as §1
[5] = test system: Staphylococcus epidermidis; experiment: Antibacterial activity against Staphylococcus epidermidis ATCC 12228 measured after 24 hrs; type: functional; conditions: ATCC 12228, 24 h; method in brief: as §1
Escherichia coli [6] = experiment: Bactericidal activity against Escherichia coli UB1005 incubated for 24 hrs followed by replating on agar plate and measured after overnight incubation; type: functional; conditions: UB1005, 24 h, read-out: MBC>99.9
Method in brief: (§2)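 Mid-log bacteria diluted in MHB to (0.5–1) × 10^5 CFU/mL and mixed 1:1 with peptide serially diluted in 0.2% BSA. After 24 h at 37 °C, 50 μL of each mixture was plated on agar and incubated overnight. MBC taken as the lowest concentration killing >99.9% of cells. At least three independent experiments, each with three technical replicates.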

Salmonella typhimurium = experiment: Bactericidal activity against Salmonella typhimurium ATCC 14028 incubated for 24 hrs followed by replating on agar plate and measured after overnight incubation; type: functional, Salmonella enterica subsp. enterica serovar Typhimurium; conditions: Salmonella enterica, ATCC 14028, 24 h; read-out: MBC>99.9; method in brief: as §2
Pseudomonas aeruginosa [7] = experiment: Bactericidal activity against Pseudomonas aeruginosa ATCC 27853 incubated for 24 hrs followed by replating on agar plate and measured after overnight incubation; type: functional; conditions: ATCC 27853, 24 h, read-out: MBC>99.9; method in brief: as §2
Escherichia coli [8] = experiment: Bactericidal activity against Escherichia coli K88 incubated for 24 hrs followed by replating on agar plate and measured after overnight incubation; type: functional; conditions: K88, 24 h, read-out: MBC>99.9; method in brief: as §2
Staphylococcus aureus [9] = experiment: Bactericidal activity against methicillin-resistant Staphylococcus aureus ATCC 43300 incubated for 24 hrs followed by replating on agar plate and measured after overnight incubation; type: functional; conditions: ATCC 43300, 24 h, read-out: MBC>99.9
Method in brief: (§3)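 After the 24 h, 37 °C MHB microdilution MIC assay, 50 μL from each well was plated on agar and incubated overnight. MBC taken as lowest peptide concentration killing >99.9% of cells. At least three independent experiments, each with three technical replicates.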

Staphylococcus aureus [10] = experiment: Bactericidal activity against Staphylococcus aureus ATCC 29213 incubated for 24 hrs followed by replating on agar plate and measured after overnight incubation; type: functional; conditions: ATCC 29213, 24 h, read-out: MBC>99.9; method in brief: as §3
Escherichia coli [11] = experiment: Antibacterial activity against Escherichia coli ATCC 25922 measured after 18 to 24 hrs in presence of CaCl2; type: functional
Escherichia coli [12] = experiment: Antibacterial activity against Escherichia coli ATCC 25922 measured after 18 to 24 hrs in presence of MgCl2; type: functional
Escherichia coli [13] = experiment: Antibacterial activity against Escherichia coli ATCC 25922 measured after 18 to 24 hrs in presence of ZnCl2; type: functional
Staphylococcus aureus [14] = experiment: Antibacterial activity against Staphylococcus aureus ATCC 29213 measured after 18 to 24 hrs in presence of KCl; type: functional
Staphylococcus aureus [15] = experiment: Antibacterial activity against Staphylococcus aureus ATCC 29213 measured after 18 to 24 hrs in presence of MgCl2; type: functional
Staphylococcus aureus [16] = experiment: Antibacterial activity against Staphylococcus aureus ATCC 29213 measured after 18 to 24 hrs in presence of NH4Cl; type: functional
Method in brief: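 MIC broth microdilution (MHB, 0.2% BSA peptide diluent, A492, 95% inhibition) run in the presence of physiological salts at final concentrations of 6 μM NH4Cl or 8 μM ZnCl2. Three independent assays, each with three technical replicates.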

Candida albicans [17] = experiment: Antifungal activity against Candida albicans cgmcc2.2086 measured after 48 hrs in presence of KCl by broth microdilution method; type: functional; conditions: cgmcc2.2086, 48 h
Candida albicans [18] = experiment: Antifungal activity against Candida albicans cgmcc2.2086 measured after 48 hrs in presence of MgCl by broth microdilution method; type: functional; conditions: cgmcc2.2086, 48 h
[19] = Cytotoxicity against mouse RAW264.7 cells assessed as cell viability at 2 to 64 uM measured after 18 to 24 hrs by MTT assay relative to control; type: cell-based; conditions: RAW264.7 cells, read-out: Activity
Method in brief: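 MTT assay: RAW264.7 cells seeded at 1.0–2.0×10^4 per well and exposed to peptide (2–64 µM) for 18–24 h at 37 °C in 5% CO2. MTT (0.5 mg/mL) added for 4 h, formazan dissolved in DMSO, read at 570 nm. At least three independent experiments with triplicate wells.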

[20] = Therapeutic index, ratio of MHC10 for hemolytic activity in human RBC to MIC95 against Escherichia coli ATCC 25922; type: toxicity; conditions: human red blood cells (erythrocytes), pooled result: one value given for 9 cell lines, strains, targets or settings, read-out: TI
Method in brief: (§4)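 Therapeutic index = MHC divided by MIC. MHC is the lowest concentration giving >10% lysis of human RBC (1 h, 37 °C, 1-128 µM, A576). MIC is 95% growth inhibition by broth microdilution: bacteria in MHB 24 h at 37 °C; Candida in MOPS-buffered RPMI 1640 at (0.5–1) × 10^3 CFU mL−1, 48 h at 28 °C.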

[21] = Therapeutic index, ratio of MHC10 for hemolytic activity in human RBC to MIC95 against methicillin-resistant Staphylococcus aureus ATCC 43300; type: toxicity; conditions: human red blood cells (erythrocytes), read-out: TI; method in brief: as §4
[22] = Therapeutic index, ratio of MHC10 for hemolytic activity in human RBC to MIC95 against Staphylococcus aureus ATCC 25923; type: toxicity; conditions: human red blood cells (erythrocytes), read-out: TI; method in brief: as §4
[23] = Therapeutic index, ratio of MHC10 for hemolytic activity in human RBC to MIC95 against Candida albicans cgmcc2.2086; type: toxicity; conditions: human red blood cells (erythrocytes), read-out: TI; method in brief: as §4
[24] = Therapeutic index, ratio of MHC10 for hemolytic activity in human RBC to MIC95 against Candida parapsilosis cgmcc2.3989; type: toxicity; conditions: human red blood cells (erythrocytes), read-out: TI; method in brief: as §4
[25] = Therapeutic index, ratio of MHC10 for hemolytic activity in human RBC to MIC95 against Candida tropicalis cgmcc2.1975; type: toxicity; conditions: human red blood cells (erythrocytes), read-out: TI; method in brief: as §4
[26] = Conformational stability in pH 7.4 sodium phosphate buffer assessed as absorption spectra at minimum dichroic band at 35 uM by CD spectra analysis; type: physicochemical; conditions: pH 7.4, 35 µM
Method in brief: (§5)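 CD spectra from 190 to 250 nm of peptide at 35 μM in 10 mM PBS, 30 mM SDS micelles or 50% TFE, recorded in a 1.0-mm quartz cell. Ellipticity was converted to mean residue ellipticity. Three independent scans, each averaged over more than 3 runs.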

[27] = Conformational stability in 50% trifluoro-ethyl alcohol assessed as alpha-helical structural propensity by measuring absorption spectra at minimum dichroic band at 35 uM by CD spectra analysis; type: physicochemical; method in brief: as §5

Compound	MIC95 (Escherichia coli [1])	MIC95 [2]	MIC95 (Pseudomonas aeruginosa [3])	MIC95 (Escherichia coli [4])	MIC95 [5]	MBC (Escherichia coli [6])	MBC (Salmonella typhimurium)	MBC (Pseudomonas aeruginosa [7])	MBC (Escherichia coli [8])	MBC (Staphylococcus aureus [9])	MBC (Staphylococcus aureus [10])	MIC95 (Escherichia coli [11])	MIC95 (Escherichia coli [12])	MIC95 (Escherichia coli [13])	MIC95 (Staphylococcus aureus [14])	MIC95 (Staphylococcus aureus [15])	MIC95 (Staphylococcus aureus [16])	MIC95 (Candida albicans [17])	MIC95 (Candida albicans [18])	viability at up to 64 µM [19]	also measured
CC(C)(O/N=C(\C(=O)N[C@@H]1C(=O)N2C(C(=O)[O-])=C(C[n+]3ccccc3)CS[C@H]12)c1csc(N)n1)C(=O)O [CEFTAZIDIME]	2 µM (≈ 1.09 µg/mL)	1 µM (≈ 0.547 µg/mL)	2 µM (≈ 1.09 µg/mL)	1 µM (≈ 0.547 µg/mL)	16 µM (≈ 8.75 µg/mL)	2 µM (≈ 1.09 µg/mL)	1 µM (≈ 0.547 µg/mL)	4 µM (≈ 2.19 µg/mL)	1 µM (≈ 0.547 µg/mL)	32 µM (≈ 17.5 µg/mL)	16 µM (≈ 8.75 µg/mL)	2 µM	2 µM	2 µM	16 µM	16 µM	16 µM	> 128 µM	> 128 µM	–	–
H-AARIILRWFRR-NH2	2 µM	4 µM	8 µM	2 µM	2 µM	4 µM	8 µM	16 µM	4 µM	8 µM	8 µM	4 µM	2 µM	2 µM	4 µM	4 µM	4 µM	8 µM	16 µM	90 to 100%	selectivity ratio [20]: 87.1; selectivity ratio [21]: 53.8; selectivity ratio [22]: 53.8; selectivity ratio [23]: 50.8; selectivity ratio [24]: 50.8; selectivity ratio [25]: 50.8; Wavelength of minimum CD band [26]: 200 nm; Activity [27]: 208 to 222 nm
H-AARIILRARFR-NH2	4 µM	4 µM	16 µM	2 µM	2 µM	4 µM	4 µM	32 µM	4 µM	4 µM	8 µM	32 µM	16 µM	4 µM	8 µM	8 µM	4 µM	16 µM	32 µM	90 to 100%	selectivity ratio [20]: 69.1; selectivity ratio [21]: 90.5; selectivity ratio [22]: 90.5; selectivity ratio [23]: 25.4; selectivity ratio [24]: 25.4; selectivity ratio [25]: 25.4; Wavelength of minimum CD band [26]: 200 nm; Activity [27]: 208 to 222 nm
